According to ChEMBL document CHEMBL1139391, “Synthesis and structure-activity relationship of benzetimide derivatives as human CXCR3 antagonists” (Bioorg Med Chem Lett, 2008):

What was measured:
[1] = molecular target: T1, C-X-C chemokine receptor type 3 (Homo sapiens, UniProt P49682); assay: Antagonist activity at human CXCR3 expressed in CHO cells assessed as inhibition of ITAC-stimulated [35S]GTPgammaS binding pretreated 30 mins before ITAC challenge; format: functional, cell-based
T1 sequence (P49682 whole entry): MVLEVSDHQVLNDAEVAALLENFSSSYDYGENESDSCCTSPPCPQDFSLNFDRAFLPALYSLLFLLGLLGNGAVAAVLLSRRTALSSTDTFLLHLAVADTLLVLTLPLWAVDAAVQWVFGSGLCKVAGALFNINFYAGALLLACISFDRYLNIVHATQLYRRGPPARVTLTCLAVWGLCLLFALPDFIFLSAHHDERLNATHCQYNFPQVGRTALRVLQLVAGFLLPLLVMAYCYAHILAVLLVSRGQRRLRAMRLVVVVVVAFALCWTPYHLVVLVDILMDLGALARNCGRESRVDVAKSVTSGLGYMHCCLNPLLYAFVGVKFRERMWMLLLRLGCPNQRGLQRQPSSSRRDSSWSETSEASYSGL

[2] = molecular target: T1, C-X-C chemokine receptor type 3; assay: Displacement of [125I]ITAC from CXCR3 in PHA/IL-2 activated human PBMC pretreated 30 mins before [125I]ITAC challenge after 1 hr by liquid scintillation counter
Procedure, shortened: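 Pre-incubated with compound for 30 min. 80 pM [125I]-ITAC (2000 Ci/mmol) added for 60 min at 4 °C. Harvested on polyethyleneimine-presoaked GF/B filters; radioactivity counted by liquid scintillation.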

[3] = molecular target: T2, Muscarinic acetylcholine receptor M2 (Homo sapiens, UniProt P08172); assay: Binding affinity to human muscarinic M2 receptor
T2 sequence (P08172 whole entry): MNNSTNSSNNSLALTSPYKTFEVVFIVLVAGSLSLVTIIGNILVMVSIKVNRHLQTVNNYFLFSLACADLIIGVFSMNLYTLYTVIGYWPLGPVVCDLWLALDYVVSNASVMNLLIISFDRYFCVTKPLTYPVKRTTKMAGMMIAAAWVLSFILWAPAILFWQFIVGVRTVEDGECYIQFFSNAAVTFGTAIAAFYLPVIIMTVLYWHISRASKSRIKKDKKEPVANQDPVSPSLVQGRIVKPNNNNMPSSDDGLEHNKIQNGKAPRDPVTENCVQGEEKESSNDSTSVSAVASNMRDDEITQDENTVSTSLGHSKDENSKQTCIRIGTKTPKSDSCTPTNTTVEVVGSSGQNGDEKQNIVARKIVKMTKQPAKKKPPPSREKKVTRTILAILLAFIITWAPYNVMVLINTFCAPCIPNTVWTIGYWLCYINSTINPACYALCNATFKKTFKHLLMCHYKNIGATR

[4] = molecular target: T3, Muscarinic acetylcholine receptor M1 (Homo sapiens, UniProt P11229); assay: Binding affinity to human muscarinic M1 receptor
T3 sequence (P11229 whole entry): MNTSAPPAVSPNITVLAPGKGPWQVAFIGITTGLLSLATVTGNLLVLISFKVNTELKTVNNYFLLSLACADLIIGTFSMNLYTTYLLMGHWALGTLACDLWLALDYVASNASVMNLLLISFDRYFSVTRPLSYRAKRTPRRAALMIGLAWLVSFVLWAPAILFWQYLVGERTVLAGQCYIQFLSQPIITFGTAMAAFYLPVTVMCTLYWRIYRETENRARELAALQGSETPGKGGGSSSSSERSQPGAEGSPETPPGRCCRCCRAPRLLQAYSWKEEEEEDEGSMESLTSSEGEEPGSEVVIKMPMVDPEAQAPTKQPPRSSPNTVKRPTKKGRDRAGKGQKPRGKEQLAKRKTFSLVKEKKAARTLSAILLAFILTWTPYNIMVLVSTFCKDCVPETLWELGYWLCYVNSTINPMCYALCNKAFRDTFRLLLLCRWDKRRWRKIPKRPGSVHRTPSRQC

[5] = molecular target: Muscarinic acetylcholine receptor M3 (Homo sapiens, UniProt P20309); assay: Binding affinity to human muscarinic M3 receptor
Sequence of Muscarinic acetylcholine receptor M3 (P20309 whole entry): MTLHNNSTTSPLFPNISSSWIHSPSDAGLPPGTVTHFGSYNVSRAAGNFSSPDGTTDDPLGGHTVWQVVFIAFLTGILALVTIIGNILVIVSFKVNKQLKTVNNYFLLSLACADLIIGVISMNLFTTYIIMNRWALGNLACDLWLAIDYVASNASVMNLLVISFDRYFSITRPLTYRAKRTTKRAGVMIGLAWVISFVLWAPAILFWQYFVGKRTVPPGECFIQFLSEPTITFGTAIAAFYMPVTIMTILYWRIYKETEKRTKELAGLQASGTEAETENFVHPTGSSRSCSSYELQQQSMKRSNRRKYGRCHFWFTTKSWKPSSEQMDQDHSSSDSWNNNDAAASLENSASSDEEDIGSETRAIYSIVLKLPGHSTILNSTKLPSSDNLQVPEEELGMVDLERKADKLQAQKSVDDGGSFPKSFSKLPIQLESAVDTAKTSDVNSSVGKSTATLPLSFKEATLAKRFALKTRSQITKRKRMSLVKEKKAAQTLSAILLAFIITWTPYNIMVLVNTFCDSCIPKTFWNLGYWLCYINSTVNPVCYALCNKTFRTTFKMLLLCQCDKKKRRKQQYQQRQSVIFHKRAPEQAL

PBMC = assay: Reduction of ITAC-induced migration in PHA/IL-2 activated human PBMC pretreated 10 mins before ITAC challenge after 3 hrs by fluorescent plate reader; format: functional, cell-based
Procedure, shortened: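 Cells pre-incubated with compound for 10 min at 25 °C. 80,000 cells per well placed on the filter topside, in 6-fold replicates. Lower wells held 3 nM human ITAC. After 3 h at 37 °C, non-migrated cells were removed and migrated cells quantified by fluorescence plate reader.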

[6] = molecular target: T4, C-C chemokine receptor type 1 (Homo sapiens) (UniProt P32246); assay: Displacement of [125I]MIP1alpha from human CCR1 expressed in CHO cells at 10 uM; format: cell-based
T4 sequence (whole entry): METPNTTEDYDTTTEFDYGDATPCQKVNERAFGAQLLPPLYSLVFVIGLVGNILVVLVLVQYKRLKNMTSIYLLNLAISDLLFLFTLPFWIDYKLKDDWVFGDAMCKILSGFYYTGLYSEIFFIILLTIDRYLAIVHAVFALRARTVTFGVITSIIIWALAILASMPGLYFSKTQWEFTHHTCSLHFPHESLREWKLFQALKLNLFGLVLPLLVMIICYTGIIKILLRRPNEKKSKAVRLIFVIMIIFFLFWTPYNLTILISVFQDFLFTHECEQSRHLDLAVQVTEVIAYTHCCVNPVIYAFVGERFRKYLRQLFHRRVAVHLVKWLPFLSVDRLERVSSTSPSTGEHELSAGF

[7] = molecular target: T5, C-C chemokine receptor type 4 (Homo sapiens) (UniProt P51679); assay: Displacement of [125I]TARC from human CCR4 expressed in CHO cells at 10 uM; format: cell-based
T5 sequence (whole entry): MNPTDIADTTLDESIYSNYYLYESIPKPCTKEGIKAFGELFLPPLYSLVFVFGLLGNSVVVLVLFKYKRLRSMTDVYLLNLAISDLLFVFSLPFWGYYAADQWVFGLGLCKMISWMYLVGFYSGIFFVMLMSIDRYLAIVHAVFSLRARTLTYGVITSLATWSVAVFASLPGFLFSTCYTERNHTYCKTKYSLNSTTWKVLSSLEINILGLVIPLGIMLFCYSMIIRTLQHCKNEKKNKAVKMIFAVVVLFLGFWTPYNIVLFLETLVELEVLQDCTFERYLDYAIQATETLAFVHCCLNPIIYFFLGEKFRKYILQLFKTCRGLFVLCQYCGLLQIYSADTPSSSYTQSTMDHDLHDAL

[8] = molecular target: T6, CX3C chemokine receptor 1 (Homo sapiens) (UniProt P49238); assay: Displacement of [125I]fractalkine from human […] expressed in CHO cells at 10 uM; format: cell-based
T6 sequence (whole entry): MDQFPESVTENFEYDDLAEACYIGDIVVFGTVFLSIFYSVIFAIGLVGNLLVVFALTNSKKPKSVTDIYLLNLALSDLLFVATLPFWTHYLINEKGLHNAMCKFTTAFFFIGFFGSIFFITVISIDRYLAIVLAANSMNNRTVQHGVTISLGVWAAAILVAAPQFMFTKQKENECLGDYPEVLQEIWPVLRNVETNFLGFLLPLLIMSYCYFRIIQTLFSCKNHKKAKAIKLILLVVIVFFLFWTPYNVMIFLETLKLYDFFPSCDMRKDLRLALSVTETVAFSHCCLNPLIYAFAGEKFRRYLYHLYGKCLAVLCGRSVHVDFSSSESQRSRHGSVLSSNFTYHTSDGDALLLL

[9] = molecular target: Interleukin-8 receptors, CXCR1/CXCR2 (Homo sapiens) (UniProt P25025+P25024); assay: Displacement of [125I]IL8 from human CXCR1/2 expressed in CHO cells at 10 uM; format: cell-based
[10] = molecular target: C-C chemokine receptor type 2 (Homo sapiens) (UniProt P41597); assay: Displacement of [125I]MCP1 from human CCR2 expressed in CHO cells at 10 uM; format: cell-based
Sequence of C-C chemokine receptor type 2 (Homo sapiens) (P41597 whole entry, looked up): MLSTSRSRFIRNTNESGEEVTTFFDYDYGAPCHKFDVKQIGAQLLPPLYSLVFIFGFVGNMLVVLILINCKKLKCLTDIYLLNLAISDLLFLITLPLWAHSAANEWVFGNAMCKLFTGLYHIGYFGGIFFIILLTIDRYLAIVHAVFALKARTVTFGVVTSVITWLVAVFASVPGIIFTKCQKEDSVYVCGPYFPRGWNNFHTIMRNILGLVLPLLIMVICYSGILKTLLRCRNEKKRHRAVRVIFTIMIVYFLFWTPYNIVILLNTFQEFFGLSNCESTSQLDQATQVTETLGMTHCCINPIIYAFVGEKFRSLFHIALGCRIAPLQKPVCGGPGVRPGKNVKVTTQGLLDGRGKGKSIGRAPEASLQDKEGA

| IC50 [1] [nM] | IC50 [2] [nM] | IC50 [3] [nM] | IC50 [4] [nM] | IC50 [5] [nM] | inhibition [6] [%] | inhibition [7] [%] | inhibition [8] [%] | inhibition [9] [%] | inhibition [10] [%] | SMILES | IC50 (PBMC) [nM] |
| --- | --- | --- | --- | --- | --- | --- | --- | --- | --- | --- | --- |
| 610 | 330 | > 10000 | 9600 | > 10000 | – | – | – | – | – | O=C1CCC(c2ccccc2)(C2CCN(Cc3ccc(Br)cc3)CC2)C(=O)N1 (stereo in doubt; (-)-1a) [listing 1 of 2 here] | 690 |
| – | – | – | – | – | < 25 | < 25 | < 25 | < 25 | < 25 | O=C1CCC(c2ccccc2)(C2CCN(Cc3ccc(Br)cc3)CC2)C(=O)N1 (stereo in doubt; (-)-1a) [listing 2 of 2 here] | – |
